# Assay results reported in ChEMBL document CHEMBL2440047, “Design, synthesis, and structure-activity relationships of azolylmethylpyrroloquinolines as nonsteroidal aromatase inhibitors” (J Med Chem, 2013).
# How the values were obtained:
# [1] = biological target: T1, Aromatase (Homo sapiens, UniProt P11511); experiment: Inhibition of aromatase (unknown origin) using 7-methoxy-4-trifluoromethylcoumarin as substrate after 30 mins by fluorimetric analysis
# T1 sequence (P11511 whole entry): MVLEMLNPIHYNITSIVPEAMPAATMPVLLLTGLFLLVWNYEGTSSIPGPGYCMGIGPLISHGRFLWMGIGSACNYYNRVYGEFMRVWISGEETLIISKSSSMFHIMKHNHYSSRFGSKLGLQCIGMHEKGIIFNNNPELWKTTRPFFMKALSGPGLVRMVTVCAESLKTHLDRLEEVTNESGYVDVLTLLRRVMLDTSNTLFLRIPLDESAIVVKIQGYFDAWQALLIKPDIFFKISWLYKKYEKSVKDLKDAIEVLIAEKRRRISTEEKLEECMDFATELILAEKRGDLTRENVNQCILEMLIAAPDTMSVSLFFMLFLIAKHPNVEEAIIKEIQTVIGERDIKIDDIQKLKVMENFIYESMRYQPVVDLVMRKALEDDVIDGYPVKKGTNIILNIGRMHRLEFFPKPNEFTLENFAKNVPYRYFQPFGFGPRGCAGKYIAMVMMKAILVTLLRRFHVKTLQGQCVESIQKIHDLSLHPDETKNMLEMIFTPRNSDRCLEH
# Method in brief: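 Recombinant CYP19 from a high-throughput screening kit, with 7-methoxy-4-trifluoromethylcoumarin as substrate. Enzyme/substrate mix was then added for 30 min at 37 °C before stop reagent. Fluorescence read at λex 410 / λem 530 nm. IC50 given as mean ± SEM of three independent experiments run in duplicate.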
# [2] = biological target: T1, Aromatase; experiment: Inhibition of CYP19 in human H295R cells using [1beta-3H(N)]-androst-4-ene-3,17-dione at 10 uM after 24 hrs by tritiated water release assay; format: cell-based
# Method in brief: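 Cells were then incubated 2 h with 0.5 µM [1β-3H(N)]-androst-4-ene-3,17-dione. Read-out is tritiated water release, expressed as % of untreated cells. Means ± SEM of two independent experiments, each in triplicate.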
# [3] = test system: IGROV-1; experiment: Growth inhibition of estrogen-sensitive human IGROV1 cells after 72 hrs by MTT assay; format: functional; conditions: IGROV-1, 72 h
# Method in brief: (§1)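 Cells were seeded at 8x10^3 per well and left 18 h at 37 °C, 5% CO2, then exposed 72 h to compound at several concentrations from 10 mM DMSO stocks (final DMSO ≤0.25%). Jurkat, RS4;11 and SEM were grown in RPMI-1640; H295R in DMEM-F12 with 2% FBS plus insulin-transferrin-selenium. Viability read by MTT.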
# [4] = biological target: T2, Steroid 17-alpha-hydroxylase/17,20 lyase (Homo sapiens, UniProt P05093); experiment: Inhibition of human CYP17 expressed in Escherichia coli using progesterone as substrate NADPH as cofactor
# T2 sequence (P05093 whole entry): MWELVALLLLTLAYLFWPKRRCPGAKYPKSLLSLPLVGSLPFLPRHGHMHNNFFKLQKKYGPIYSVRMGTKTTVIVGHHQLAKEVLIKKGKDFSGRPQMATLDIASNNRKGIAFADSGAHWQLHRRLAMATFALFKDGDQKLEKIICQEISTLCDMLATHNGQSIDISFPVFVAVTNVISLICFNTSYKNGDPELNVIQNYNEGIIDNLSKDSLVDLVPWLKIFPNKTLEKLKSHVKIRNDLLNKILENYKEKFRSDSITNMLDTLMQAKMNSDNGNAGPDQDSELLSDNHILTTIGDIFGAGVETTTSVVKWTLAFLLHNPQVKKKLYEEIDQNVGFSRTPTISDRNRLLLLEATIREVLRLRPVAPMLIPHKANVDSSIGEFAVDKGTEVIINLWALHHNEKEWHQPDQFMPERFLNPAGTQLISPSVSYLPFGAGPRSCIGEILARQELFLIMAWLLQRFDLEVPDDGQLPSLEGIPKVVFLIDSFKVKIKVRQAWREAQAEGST
# Method in brief: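 Cell-free assay using the 50000g sediment of E. coli coexpressing human CYP17 and cytochrome P450 reductase, with progesterone substrate and NADPH cofactor. IC50 given as mean ± SEM of three independent experiments run in duplicate.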
# [5] = test system: NCI-H295R; experiment: Growth inhibition of estrogen-sensitive human NCI-H295R cells after 72 hrs by MTT assay; format: functional; method in brief: as §1
# [6] = test system: OVCAR-3; experiment: Growth inhibition of estrogen-sensitive human OVCAR3 cells after 72 hrs by MTT assay; format: functional; conditions: OVCAR-3, 72 h; method in brief: as §1
# [7] = test system: HeLa; experiment: Growth inhibition of non-estrogen-sensitive human HeLa cells after 72 hrs by MTT assay; format: functional; method in brief: as §1
# [8] = test system: MCF7; experiment: Growth inhibition of estrogen-sensitive human MCF7 cells after 72 hrs by MTT assay; format: functional; conditions: MCF7, 72 h; method in brief: as §1
# [9] = test system: Jurkat; experiment: Growth inhibition of non-estrogen-sensitive human Jurkat cells after 72 hrs by MTT assay; format: functional; method in brief: as §1
# [10] = Growth inhibition of non-estrogen-sensitive human SEM cells after 72 hrs by MTT assay; format: functional; method in brief: as §1
# [11] = test system: HT-29; experiment: Growth inhibition of non-estrogen-sensitive human HT-29 cells after 72 hrs by MTT assay; format: functional; conditions: HT-29, 72 h; method in brief: as §1
# [12] = biological target: T1, Aromatase; experiment: Activation of aromatase in human H295R cells using [1beta-3H(N)]-androst-4-ene-3,17-dione as substrate at 0.1 uM after 24 hrs by tritiated water release assay
# [13] = Growth inhibition of non-estrogen-sensitive human RS4:11 cells after 72 hrs by MTT assay; format: functional; conditions: RS4-11, 72 h; method in brief: as §1
# [14] = biological target: T3, Cytochrome P450 11B1, mitochondrial (Homo sapiens, UniProt P15538); experiment: Inhibition of human CYP11B1 using [1,2-3H]-11-deoxycorticosterone as substrate
# T3 sequence (P15538 whole entry): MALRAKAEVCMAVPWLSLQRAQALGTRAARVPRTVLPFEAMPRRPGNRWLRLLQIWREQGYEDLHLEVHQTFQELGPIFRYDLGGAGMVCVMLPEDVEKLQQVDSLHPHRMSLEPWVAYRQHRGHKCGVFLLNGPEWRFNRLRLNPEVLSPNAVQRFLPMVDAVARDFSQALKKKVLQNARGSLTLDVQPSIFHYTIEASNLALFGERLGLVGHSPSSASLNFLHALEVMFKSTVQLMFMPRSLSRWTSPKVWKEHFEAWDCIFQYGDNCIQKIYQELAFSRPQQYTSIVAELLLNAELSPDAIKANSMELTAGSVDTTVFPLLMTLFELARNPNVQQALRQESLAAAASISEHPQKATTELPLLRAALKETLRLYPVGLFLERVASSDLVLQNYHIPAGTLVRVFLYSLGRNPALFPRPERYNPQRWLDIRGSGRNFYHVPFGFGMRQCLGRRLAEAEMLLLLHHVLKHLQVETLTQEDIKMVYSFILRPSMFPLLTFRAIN
# Method in brief: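 Hamster fibroblast V79MZh cells expressing human CYP11B1 were incubated with [1,2-3H]-11-deoxycorticosterone substrate and inhibitor at several concentrations. IC50 given as mean ± SEM of three independent experiments run in duplicate.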
# [15] = biological target: T1, Aromatase; experiment: Inhibition of aromatase in human H295R cells using [1beta-3H(N)]-androst-4-ene-3,17-dione as substrate at 10 uM after 24 hrs by tritiated water release assay
# [16] = biological target: T1, Aromatase; experiment: Inhibition of aromatase (unknown origin) using 7-methoxy-4-trifluoromethylcoumarin as substrate at 10 uM after 30 mins by fluorimetric analysis; conditions: 0.5 h
IC50 [1] [µM],inhibition (INH) [2],IC50 [4] [µM],GI50 [5] [µM],GI50 [6] [µM],GI50 [7] [µM],GI50 [8] [µM],GI50 [9] [µM],GI50 [11] [µM],Activity [12],IC50 [14] [µM],inhibition at 10 µM [15] [%],inhibition (INH) [16],SMILES,GI50 [3] [µM],GI50 [10] [µM],GI50 [13] [µM]
> 10,Not Active,–,–,–,–,–,–,–,–,–,–,–,CCOC(=O)c1cc(-c2ccccc2)nc2ccc3c(ccn3CC)c12,–,–,–
> 10,–,–,–,–,–,–,–,–,–,–,90,–,CCn1ccc2c3c(CO)cc(-c4ccccc4)nc3ccc21,–,13.4,–
> 10,Not Active,–,–,–,–,–,–,–,–,–,–,–,CCn1ccc2c3nc(-c4ccccc4)cc(CO)c3ccc21,–,–,–

# More lines, now with the values behind:
SMILES,IC50 [1] [µM],inhibition (INH) [2],IC50 [4] [µM],GI50 [5] [µM],GI50 [6] [µM],GI50 [7] [µM],GI50 [8] [µM],GI50 [9] [µM],GI50 [11] [µM],Activity [12],IC50 [14] [µM],inhibition at 10 µM [15] [%],inhibition (INH) [16],GI50 [3] [µM],GI50 [10] [µM],GI50 [13] [µM]
COc1ccc(-c2cc(Cn3cncn3)c3ccc4[nH]ccc4c3n2)cc1,> 10,Not Active,> 5,> 100,50.6,> 100,> 100,39.5,> 100,Active,> 5,–,–,82,28.4,43.8
CCOC(=O)c1cc(C)nc2c1ccc1[nH]ccc12,> 10,Not Active,–,–,–,–,–,–,–,–,–,–,–,–,–,–
Cc1cc(CO)c2ccc3[nH]ccc3c2n1,4.15,Not Active,–,–,–,–,5.7,–,–,–,–,–,–,–,16.2,–
COc1cccc(-c2cc(=O)c3ccc4[nH]ccc4c3[nH]2)c1,0.59,–,–,0.7,0.39,38.4,0.81,21.2,17.7,–,–,–,–,0.92,35,25
COc1ccc(-c2cc(Cn3ccnc3)c3ccc4[nH]ccc4c3n2)cc1,0.454,Not Active,0.55,46.2,> 100,67.9,> 100,73.8,> 100,–,0.96,–,Not Active,> 100,25.5,23.3
CCOC(=O)c1cc(-c2ccccc2)nc2c1ccc1[nH]ccc12,> 10,Active,–,–,–,–,–,–,17.2,–,–,–,–,–,–,–
